Source: PubChem
Compounds with a hit are over-represented: about 3.1% of the library has one in this group of screens.
LEDGF integ inh: blocks HIV-1 LEDGF/p75-dependent DNA integration; TR-FRET IN-LEDGF/p75 DNA integration, Eu/Cy5; actives 0.64% (n = 370,000); inhibition, % at 3.7 µM; AID 743269;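 active = inhibition above the screen-wide mean plus 3 SD, cut at about 13% in these data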;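 note: signal is the Cy5 over europium emission ratio at 671 and 618 nm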
RBBP9 inhibitor: human RBBP9 hydrolase inhibition; O75884; actives 0.2% (n = 220,000); inhibition, % at 7.94 µM; AID 1515; recombinant RBBP9, FP-Rh probe fluorescence polarization;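 active = inhibition above the campaign mean of all tested compounds plus 3 SD, cut at about 14% in these data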
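Test system – recombinant human RBBP9 · Input – RBBP9 2.5 µM in dispensing solution, pre-mixing · Medium – Tris buffer pH 8.0, NaCl, Pluronic · Schedule – preincubation 30 min plus labeling 45 min at 25 °C · Measured by – fluorescence polarization · Measure – % inhibition · Controls – DMSO and no-protein wells · Replicates – one well per compound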
ABHD5 PLIN5 PPI: blocks binding of human ABHD5 to perilipin-5. Q00G26+Q8WTS1. inhibition, % at 4 µM. actives 0.78% (n = 360,000). AID 602281. Split G. princeps luciferase complementation, luminescence, 4 h;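 active = inhibition above the mean inhibition across every tested compound plus 3 SD, cut at about 22% in these data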
PRMT1 FP inh: inhibitors of human PRMT1 | Q99873 | recombinant PRMT1, activity-based probe fluorescence polarization | inhibition, % at 2.79 µM | actives 1.3% (n = 370,000) | AID 652257;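 active = inhibition above about 21% made by adding two undisclosed values, limit read from the data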
Target sequence (Q99873 whole entry, looked up): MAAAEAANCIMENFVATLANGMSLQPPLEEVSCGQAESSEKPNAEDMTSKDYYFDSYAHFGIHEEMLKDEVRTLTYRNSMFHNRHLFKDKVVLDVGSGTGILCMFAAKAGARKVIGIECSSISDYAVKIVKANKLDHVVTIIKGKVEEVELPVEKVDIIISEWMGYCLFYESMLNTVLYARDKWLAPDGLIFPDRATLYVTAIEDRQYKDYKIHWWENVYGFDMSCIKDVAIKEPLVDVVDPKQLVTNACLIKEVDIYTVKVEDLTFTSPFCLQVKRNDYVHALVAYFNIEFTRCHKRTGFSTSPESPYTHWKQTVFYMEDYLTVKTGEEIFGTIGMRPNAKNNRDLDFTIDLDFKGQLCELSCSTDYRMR
UHRF1 MBD2 ctr: blocks human UHRF1 binding to methylated DNA. inhibition, % at 4.4 µM. Q96T88. actives 0.75% (n = 370,000). AID 687016. UHRF1 binding to methylated oligo, TR-FRET; in the data active = inhibition above about 21%;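 note: UHRF1 SRA domain binding a hemimethylated CpG hairpin DNA probe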
MBD2 inh: blocks human MBD2 binding to methylated DNA | Q9UBB5 | TR-FRET, MBD2 binding to methylated oligonucleotide | inhibition, % at 4.4 µM | actives 0.31% (n = 370,000) | AID 686964; in the data active = inhibition above about 13%
Target sequence (Q9UBB5 whole entry, looked up): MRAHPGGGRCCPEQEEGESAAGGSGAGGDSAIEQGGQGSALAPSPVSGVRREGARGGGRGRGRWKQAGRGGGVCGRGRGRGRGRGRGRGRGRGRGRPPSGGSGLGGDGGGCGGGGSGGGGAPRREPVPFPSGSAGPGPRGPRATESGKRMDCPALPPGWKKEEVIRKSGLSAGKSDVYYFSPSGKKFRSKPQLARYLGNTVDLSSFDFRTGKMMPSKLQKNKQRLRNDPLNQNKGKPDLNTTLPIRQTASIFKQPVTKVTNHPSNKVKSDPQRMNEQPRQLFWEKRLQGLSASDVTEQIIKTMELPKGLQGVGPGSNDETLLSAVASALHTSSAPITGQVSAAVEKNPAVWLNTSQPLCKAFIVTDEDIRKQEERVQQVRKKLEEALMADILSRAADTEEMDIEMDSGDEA
IN multimer act: HIV-1 integrase multimerization activation, counter-screen | TR-FRET HIV-1 integrase multimerization, biochemical | actives 17% (n = 2,000) | activation, % at 7.7 µM | shares compounds with LEDGF integ inh; in the data active = activation above about 8.9%
TR-FRET interf: counter-screen for LEDGF/p75 integration inhibitors: TR-FRET optical interference; TR-FRET optical interference counterscreen, HIV-1 IN multimerization; 2,000 tested, under 10 active; shares compounds with LEDGF integ inh; AID 1053135; inhibition, % at 7.7 µM;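 active = inhibition above the mean over all tested compounds plus 3 SD, which no compound reached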
LEDGF integ conf: confirmation of HIV-1 LEDGF/p75-dependent integration inhibitors. shares compounds with LEDGF integ inh. actives 36% (n = 2,000). inhibition, % at 3.7 µM. TR-FRET LEDGF/p75-dependent HIV-1 integration, biochemical; in the data active = inhibition above about 14%
Each line names hits and unclear results; the compound was inactive in the other large screens (follow-up assays come after a bar, where shown).

COc1cc2[nH]c(=S)nc(NC3CCCCCC3)c2cc1OC	none
O=C(CN1CCN(Cc2ccccc2)CC1)N/N=C\c1ccccc1[N+](=O)[O-]	none (no result: RBBP9 inhibitor, ABHD5 PLIN5 PPI)
CC(=O)c1sc(NCc2ccccc2)nc1C	LEDGF integ inh 28.6 (no result: RBBP9 inhibitor) | IN multimer act inactive | TR-FRET interf inactive | LEDGF integ conf inactive
CN(C)[C@H]1CCN(c2ccc3c(c2)OCCCN(C2CC2)S3(=O)=O)C1	none (no result: RBBP9 inhibitor, ABHD5 PLIN5 PPI)
CC(=O)NC(c1ccco1)c1cc(Cl)c2ccc(Cl)nc2c1O (stereo not drawn)	LEDGF integ inh 43.6 (no result: RBBP9 inhibitor) | IN multimer act inactive | TR-FRET interf inactive | LEDGF integ conf inactive
CC1=CC(C)(C)N2C(=O)C(=Nc3ccc(O)cc3)c3cccc1c32	LEDGF integ inh 16.9 | IN multimer act 18.9 | TR-FRET interf inactive | LEDGF integ conf 45.4
Cc1c[nH]c2cccc(-c3cc4ccccc4o3)c12	none (no result: RBBP9 inhibitor, ABHD5 PLIN5 PPI)
O=S1(=O)CC(N2CCN(CCO)CC2)CN1Cc1ccccc1 (stereo not drawn)	LEDGF integ inh 35 (no result: RBBP9 inhibitor) | IN multimer act inactive | TR-FRET interf inactive | LEDGF integ conf inactive
CN(C)C(=S)NC(=S)Nc1ccc2ccccc2c1	LEDGF integ inh 16 (no result: RBBP9 inhibitor) | IN multimer act inactive | TR-FRET interf inactive | LEDGF integ conf 18
CC1(C)CC(=O)C(C(C2=C(O)CC(C)(C)CC2=O)c2ccc([N+](=O)[O-])cc2)C(=O)C1 (stereo not drawn)	LEDGF integ inh 40 | IN multimer act inactive | TR-FRET interf inactive | LEDGF integ conf inactive
CCNC(=S)N(Cc1ccccc1)Cc1nc2ccccc2c(=O)[nH]1	LEDGF integ inh 70 | IN multimer act inactive | TR-FRET interf inactive | LEDGF integ conf inactive
FC(F)(F)c1ccccc1C(C#Cc1ccccc1)NCc1ccc2c(c1)OCO2 (stereo not drawn)	none (no result: RBBP9 inhibitor, ABHD5 PLIN5 PPI)
Cc1ccc(CNc2ncnc3ccc(-c4ccc(CO)o4)cc23)o1	LEDGF integ inh 18.5, PRMT1 FP inh 24.7 (no result: RBBP9 inhibitor) | IN multimer act inactive | TR-FRET interf inactive | LEDGF integ conf inactive
COc1ccc(NC(=O)CSc2nc(O)cc(=O)[nH]2)c(OC)c1	none
CC(=O)c1ccc(NC(=O)CSc2nnc(-c3ccco3)c(-c3ccco3)n2)cc1	LEDGF integ inh 34.5, ABHD5 PLIN5 PPI 22.9, PRMT1 FP inh 73.3 | IN multimer act 12.2 | TR-FRET interf inactive | LEDGF integ conf 45.1
C[n+]1c(-c2ccccc2)cc2c(=Cc3ccccc3)c3ccccc3n21	LEDGF integ inh 28 (no result: RBBP9 inhibitor) | IN multimer act inactive | TR-FRET interf inactive | LEDGF integ conf 45
COc1ccc(-c2c(Cc3ccccc3)nc(NC(=O)c3ccccc3)n2C)cc1	none (no result: RBBP9 inhibitor, ABHD5 PLIN5 PPI)
CC1NC(=O)NC1CCCCCC(=O)Nc1ccc(F)c(Cl)c1 (stereo not drawn)	LEDGF integ inh 74 | IN multimer act inactive | TR-FRET interf inactive | LEDGF integ conf 92
O=C(O)c1cccc(-n2cccc2/C=C2/NC(=O)N(c3ccc(Cl)cc3)C2=O)c1	LEDGF integ inh 82.7, PRMT1 FP inh 32.1, UHRF1 MBD2 ctr 103.3, MBD2 inh 100.9 | IN multimer act 36.2 | TR-FRET interf inactive | LEDGF integ conf 81.5
N#Cc1ccc(NC(=O)OC2CCC23CCC(c2ccccc2)CC3)cc1 (stereo not drawn)	none (no result: RBBP9 inhibitor, ABHD5 PLIN5 PPI)
CCOC(=O)c1c(C)[nH]c(N=Nc2cc(C(=O)O)cc(C(=O)O)c2)c1C	LEDGF integ inh 13.7 | IN multimer act inactive | TR-FRET interf inactive | LEDGF integ conf inactive
COC(=O)[C@]12C[C@H](CC(=O)NCc3ccc(C)o3)C(=O)N(Cc3ccco3)C1=C[C@H](C(C)(C)C)O[C@@H]2C	none (no result: RBBP9 inhibitor, ABHD5 PLIN5 PPI)
CCNC(=S)N(CCc1c(C)[nH]c2ccc(Cl)cc12)Cc1ccco1	none
CCC[C@H]1[C@@H](NC(=O)C#Cc2ccccc2)CC[C@@]23CCCN2C(=O)CCC[C@@H]13	none (no result: RBBP9 inhibitor, ABHD5 PLIN5 PPI)
O=C(/C=C/c1ccco1)Nc1nc(-c2ccccn2)cs1	LEDGF integ inh 16, PRMT1 FP inh 23 | IN multimer act inactive | TR-FRET interf inactive | LEDGF integ conf 16
Cc1cccc(C(C(C(=O)c2ccccc2)N2CCOCC2)N2CCOCC2)c1 (stereo not drawn)	none (no result: RBBP9 inhibitor)
CC(=O)N1CCN(c2ccc(NCc3ccc(C)s3)cc2)CC1	LEDGF integ inh 14.8 | IN multimer act inactive | TR-FRET interf inactive | LEDGF integ conf inactive
Cc1nnc(N/N=C/c2ccc([N+](=O)[O-])cc2)n1N	LEDGF integ inh 79 | IN multimer act inactive | TR-FRET interf inactive | LEDGF integ conf inactive
c1ccc(NCc2nc3ccccc3n2CCOc2ccccc2)cc1	none
Cn1nc(-c2ccc(Cl)cc2)cc1NC(=O)Nc1ccccc1	none
O=C(Nc1scc(-c2ccccc2)c1C(=O)O)c1ccc(F)cc1	LEDGF integ inh 14 (no result: RBBP9 inhibitor) | IN multimer act inactive | TR-FRET interf inactive | LEDGF integ conf inactive
CCCn1c(NC(=O)c2ccccc2)nc(Cc2ccccc2)c1Cc1ccccc1	LEDGF integ inh 15 (no result: RBBP9 inhibitor, ABHD5 PLIN5 PPI) | IN multimer act inactive | TR-FRET interf inactive | LEDGF integ conf 25
COC(=O)c1ccccc1NCc1cc(=O)oc2cc(O)c(O)cc12	LEDGF integ inh 20.9 (no result: RBBP9 inhibitor) | IN multimer act inactive | TR-FRET interf inactive | LEDGF integ conf 33.7
COc1ccc(SC2=C[C@@]3(O)CC[C@@H](O)[C@@](Sc4ccc(OC)cc4)(C2=O)[C@H]3O)cc1	none (no result: RBBP9 inhibitor)
CCCCCCCCN1C(=O)N2Cc3ccccc3C2CS1(=O)=O (stereo not drawn)	none (no result: RBBP9 inhibitor, ABHD5 PLIN5 PPI)
Cc1ccc(OCC(=O)N(Cc2ccccc2)c2ccccn2)cc1	LEDGF integ inh 52 | IN multimer act inactive | TR-FRET interf inactive | LEDGF integ conf inactive
CN(C(=O)[C@@H](Cc1ccccc1)NC(=O)[C@H]1O[C@@H](n2ccc(=O)[nH]c2=O)[C@H](O)[C@@H]1O)C1CCCCC1	none (no result: RBBP9 inhibitor, ABHD5 PLIN5 PPI)
Clc1cccc(C2CCN(Cc3nc(CC4CC4)no3)C2)c1 (stereo not drawn)	LEDGF integ inh 35 | IN multimer act inactive | TR-FRET interf inactive | LEDGF integ conf inactive
Cc1nnc(N/N=C/c2ccc(-c3ccc(Br)cc3)o2)n1N	LEDGF integ inh 49 | IN multimer act inactive | TR-FRET interf inactive | LEDGF integ conf inactive
Cc1ccc(-n2nnc3c(=O)n(CC(=O)NCc4ccccc4)cnc32)cc1	none
S=c1[nH]nc(-c2ccccc2Cl)n1/N=C/C=C/c1ccco1	none
CCC(CC)C(=O)N(C)c1c(C)nc2c(OCc3ccc(C#N)cc3)cccn12	LEDGF integ inh 15 (no result: RBBP9 inhibitor) | IN multimer act inactive | TR-FRET interf inactive | LEDGF integ conf inactive
COc1cc2c(cc1OC)C(c1ccc(N(C)C)cc1)NCC2 (stereo not drawn)	none (no result: RBBP9 inhibitor)
COc1cc(N(C(C)=O)c2ccc(O)c(C(=O)O)c2)c2ncccc2c1	LEDGF integ inh 16 (no result: RBBP9 inhibitor) | IN multimer act inactive | TR-FRET interf inactive | LEDGF integ conf 26
